{
  "source": "ChEMBL document CHEMBL1124035",
  "about": "“1-Amino-substituted 4-methyl-5H-pyrido[4,3-b]indoles (gamma-carbolines) as tricyclic analogues of ellipticines: a new class of antineoplastic agents” (1988)",
  "key": {"Mus musculus [1]": {"system": "Mus musculus", "test": "Antitumor activity against P388 cells at a dose of 40 mg/kg administered intraperitoneally P388 Leukemia model", "format": "functional", "conditions": "route intraperitoneal", "how_it_was_run": "(§1)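 Mice were inoculated ip with 10^6 P388 leukemia cells at D0, then given a single ip drug dose on D1. Weight change was recorded. T/C % = median survival day of treated / controls × 100; survivors counted at D30; 10 mice per dose group, 20 controls.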"}, "Mus musculus [2]": {"system": "Mus musculus", "test": "Antitumor activity against P388 cells at a dose of 80 mg/kg administered intraperitoneally P388 Leukemia model", "format": "functional", "conditions": "route intraperitoneal", "how_it_was_run": "as §1"}, "Mus musculus [3]": {"system": "Mus musculus", "test": "Antitumor activity against P388 cells at a dose of 20 mg/kg administered intraperitoneally P388 Leukemia model", "format": "functional", "conditions": "route intraperitoneal", "how_it_was_run": "as §1"}, "Mus musculus [4]": {"system": "Mus musculus", "test": "Antitumor activity against B16 melanoma cells at a dose of 20 mg/kg administered intraperitoneally to mice", "format": "functional", "conditions": "route intraperitoneal", "how_it_was_run": "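Hybrid BD F1 mice were inoculated ip at D0 with 0.5 mL of B16 melanoma homogenate (1 g tumor in 10 mL physiological serum). Drugs were given ip daily D1-9. Cisplatin 0.5 mg/kg was the positive control under the same schedule.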"}, "Mus musculus [5]": {"system": "Mus musculus", "test": "Antitumor activity against P388 leukemia in mice at a dose of 1.25 mg/kg administered intraperitoneally for 5 days", "format": "functional", "conditions": "route intraperitoneal", "how_it_was_run": "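CDF1 hybrid male or female mice, 10 per group, were inoculated ip with 10^6 viable P388 cells on day 0. Drugs in distilled water were given ip (0.1 mL/10 g body weight) daily D1-5. Vehicle, 5-fluorouracil and BD 84 were given the same way. T/C = median survival day of treated / controls × 100; T/C > 128% was significant; cures counted at D60.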"}, "Mus musculus [6]": {"system": "Mus musculus", "test": "Weight change in g when a dose of 20 mg/kg administered intraperitoneally in B-16 melanoma infected mice", "format": "functional", "conditions": "route intraperitoneal", "how_it_was_run": "(§2)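 Hybrid BDF1 mice were inoculated ip at D0 with 0.5 mL of B16 melanoma homogenate (1 g tumor in 10 mL physiological serum). Drug was given ip daily on days 1-9, with cis-platinum 0.5 mg/kg as positive control on the same schedule.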"}, "Mus musculus [7]": {"system": "Mus musculus", "test": "Weight change in g when a dose of 30 mg/kg administered intraperitoneally to mice", "format": "functional", "conditions": "route intraperitoneal"}, "Mus musculus [8]": {"system": "Mus musculus", "test": "Weight change in g when a dose of 10 mg/kg administered intraperitoneally in B-16 melanoma infected mice", "format": "functional", "conditions": "route intraperitoneal", "how_it_was_run": "as §2"}, "Mus musculus [9]": {"system": "Mus musculus", "test": "Median survival day in P388 cell line when a dose of 50 mg/kg administered intravenously to mice", "format": "functional", "conditions": "route intravenous", "how_it_was_run": "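P388 leukaemia in CDF1 hybrid mice, 10 per group. At D0, 10^6 viable cells were inoculated ip, followed by a single iv dose on D1. Weight change, median survival day, T/C (treated/control median survival × 100) and survivors at D30 were recorded.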"}, "Mus musculus [10]": {"system": "Mus musculus", "test": "Antitumor activity against P388 cells at a dose of 50 mg/kg administered intravenously to mice", "format": "functional", "conditions": "route intravenous", "how_it_was_run": "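P388 (10^6 cells) or L1210 (10^5 cells) leukemia was inoculated ip in mice at D0, followed by a single iv drug treatment on D1. Weight change was recorded. T/C % = median survival day of treated / controls × 100; survivors noted at D30; 10-15 mice per group.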"}, "Mus musculus [11]": {"system": "Mus musculus", "test": "Antitumor activity against P388 cells at a dose of 20 mg/kg administered intraperitoneally to mice", "format": "functional", "conditions": "route intraperitoneal"}, "Mus musculus [12]": {"system": "Mus musculus", "test": "In vivo toxicity test on P388 cells at a dose of 100 mg/kg administered intravenously to mice", "format": "functional", "conditions": "route intravenous", "how_it_was_run": "(§3)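 Mice (10 per group) were inoculated ip at D0 with 10^6 P388 leukemia cells and given a single iv dose at D1. Read-outs were weight change (g), median survival day, T/C % versus controls and survivors at D30.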"}, "Mus musculus [13]": {"system": "Mus musculus", "test": "Weight change in g when a dose of 5 mg/kg administered intraperitoneally to B16 melanoma infected mice", "format": "functional", "conditions": "route intraperitoneal", "how_it_was_run": "as §2"}, "Mus musculus [14]": {"system": "Mus musculus", "test": "Survivors at day D38 when a dose of 50 mg/kg administered intravenously to C38 adenocarcinoma mice model on D1 when tested in 10 mice", "format": "functional", "conditions": "route intravenous", "how_it_was_run": "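Hybrid BDF1 mice, 10 per test, were implanted sc with a standard 3-mm³ fragment of C38 colon adenocarcinoma. Drug was given iv either on D1 alone or on D2 and D9. Animals were followed per NCI (Geran) protocol.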"}, "Mus musculus [15]": {"system": "Mus musculus", "test": "Weight change in g when a dose of 2.5 mg/kg administered intraperitoneally to B16 melanoma infected mice", "format": "functional", "conditions": "route intraperitoneal", "how_it_was_run": "as §2"}, "Mus musculus [16]": {"system": "Mus musculus", "test": "Weight change in g when a dose of 20 mg/kg (iv) to L1210 leukemia mice model", "format": "functional", "how_it_was_run": "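Mice received 10^5 L1210 leukemia cells ip at D0, then a single iv drug dose at D1. Read-outs were weight change (g), median survival day, T/C % and survivors at D30.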"}, "Mus musculus [17]": {"system": "Mus musculus", "test": "Survivors at day 60 when a dose of 1.25 mg/kg to B16 melanoma infected when tested in 10 mice", "format": "functional"}, "Mus musculus [18]": {"system": "Mus musculus", "test": "Antitumor activity against C38 adenocarcinoma cells at a dose of 50 mg/kg administered intravenously on D1 to mice; tumor volume at D38 (T/C)", "format": "functional, MC-38", "conditions": "route intravenous", "how_it_was_run": "(§4)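 Hybrid BD F1 mice, 10 per group, were implanted sc with a standard 3-mm3 C38 colon adenocarcinoma fragment. Drugs were given iv at the stated doses on D1 or on D2 + D9. Read-out was tumor size in treated versus control mice (T/C) at the day stated.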"}, "Mus musculus [19]": {"system": "Mus musculus", "test": "Median survival day of B16 melanoma infected mice, when a dose of 1.25 mg/kg administered intraperitoneally", "conditions": "route intraperitoneal"}, "Mus musculus [20]": {"system": "Mus musculus", "test": "Weight change in g when a dose of 100 mg/kg intravenous administration to P388 leukemia mice model", "format": "functional", "how_it_was_run": "as §3"}, "Mus musculus [21]": {"system": "Mus musculus", "test": "Median survival day in L1210 leukemia mice model when a dose of 20 mg/kg administered intravenously", "format": "functional", "conditions": "route intravenous", "how_it_was_run": "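L1210 leukaemia in CDF1 hybrid male or female mice, 10 per group. At D0, 10^5 viable cells were inoculated ip, followed by a single iv dose on D1. Median survival day was recorded, and T/C was calculated as treated/control median survival × 100.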"}, "Mus musculus [22]": {"system": "Mus musculus", "test": "Median survival day of B16 melanoma infected mice when a dose of 10 mg/kg administered intraperitoneally", "format": "functional", "conditions": "route intraperitoneal", "how_it_was_run": "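B16 melanoma in hybrid BD F1 mice. At D0 each mouse was inoculated ip with 0.5 mL of homogenate made from 1 g of tumour in 10 mL of physiological serum. Compounds were given ip daily at the stated doses for 9 days (D1-9), with cis-platinum 0.5 mg/kg under the same schedule as positive control.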"}, "Mus musculus [23]": {"system": "Mus musculus", "test": "Weight change in g when a dose of 5 mg/kg administered intraperitoneally B16 melanoma infected mice", "format": "functional", "conditions": "route intraperitoneal", "how_it_was_run": "as §2"}, "Mus musculus [24]": {"system": "Mus musculus", "test": "Survivors at day D30 when a dose of 20 mg/kg administered intravenously to L1210 leukemia mice model; 0/10", "format": "functional", "conditions": "route intravenous"}, "Mus musculus [25]": {"system": "Mus musculus", "test": "Survivors at day 30 when a dose of 5 mg/kg to P388 leukemia model; 0/10", "format": "functional"}, "Mus musculus [26]": {"system": "Mus musculus", "test": "Antitumor activity against C38 adenocarcinoma cells at a dose of 50 mg/kg administered intravenously to mice; tumor volume at D32 (T/C)", "format": "functional, MC-38", "conditions": "route intravenous", "how_it_was_run": "as §4"}, "Mus musculus [27]": {"system": "Mus musculus", "test": "Antitumor activity against C38 adenocarcinoma cells at a dose of 75 mg/kg administered intravenously to mice; tumor volume at D32 (T/C)", "format": "functional, MC-38", "conditions": "route intravenous", "how_it_was_run": "as §4"}, "Mus musculus [28]": {"system": "Mus musculus", "test": "Survivors at day 30 when a dose of 40 mg/kg to P388 leukemia model; 1/10", "format": "functional"}, "Mus musculus [29]": {"system": "Mus musculus", "test": "Survivors at day 60 when a dose of 5 mg/kg to B16 melanoma infected mice; 3/10"}},
  "data": [
    {"smiles": "CCN(CC)CCCNc1[nH]cc(C)c2nc3ccc(O)cc3c1-2", "values": [
      {"measurement": "T/C", "setting": "Mus musculus [1]", "result": 136, "unit": "%"},
      {"measurement": "T/C", "setting": "Mus musculus [2]", "result": 20, "unit": "%"},
      {"measurement": "T/C", "setting": "Mus musculus [3]", "result": 139, "unit": "%"},
      {"measurement": "T/C", "setting": "Mus musculus [4]", "result": 211, "unit": "%"},
      {"measurement": "T/C", "setting": "Mus musculus [5]", "result": 153, "unit": "%"},
      {"measurement": "Weight change", "setting": "Mus musculus [6]", "result": -0.8, "unit": "g"},
      {"measurement": "Weight change", "setting": "Mus musculus [7]", "result": -1, "unit": "g"},
      {"measurement": "Weight change", "setting": "Mus musculus [8]", "result": 1.6, "unit": "g"}
    ]},
    {"smiles": "Cc1cnc(NCCCN(C)C)c2c3cc(O)ccc3n(C)c12", "values": [
      {"measurement": "Median survival day", "setting": "Mus musculus [9]", "result": 17.75},
      {"measurement": "T/C", "setting": "Mus musculus [10]", "result": 163, "unit": "%"},
      {"measurement": "T/C", "setting": "Mus musculus [11]", "result": 164, "unit": "%"},
      {"measurement": "T/C", "setting": "Mus musculus [12]", "result": 236, "unit": "%"},
      {"measurement": "Weight change", "setting": "Mus musculus [13]", "result": -0.2, "unit": "g"},
      {"measurement": "Survivors", "setting": "Mus musculus [14]", "result": 10},
      {"measurement": "Weight change", "setting": "Mus musculus [15]", "result": 0.1, "unit": "g"},
      {"measurement": "Weight change", "setting": "Mus musculus [16]", "result": -1.1, "unit": "g"},
      {"measurement": "Survivors", "setting": "Mus musculus [17]", "result": 0},
      {"measurement": "Tumor volume", "setting": "Mus musculus [18]", "result": 30, "unit": "%"},
      {"measurement": "Median survival day", "setting": "Mus musculus [19]", "result": 29.75}
    ]},
    {"smiles": "CCN(CC)CCCNc1ncc(C)c2c1c1cc(O)ccc1n2C", "values": [
      {"measurement": "Weight change", "setting": "Mus musculus [20]", "result": -1.6, "unit": "g"},
      {"measurement": "Median survival day", "setting": "Mus musculus [21]", "result": 11.8},
      {"measurement": "Median survival day", "setting": "Mus musculus [22]", "result": 19.3},
      {"measurement": "Weight change", "setting": "Mus musculus [23]", "result": 0.2, "unit": "g"},
      {"measurement": "Survivors", "setting": "Mus musculus [24]", "result": 0},
      {"measurement": "Survivors", "setting": "Mus musculus [25]", "result": 0},
      {"measurement": "Tumor volume", "setting": "Mus musculus [26]", "result": 18, "unit": "%"},
      {"measurement": "Tumor volume", "setting": "Mus musculus [27]", "result": 13, "unit": "%"},
      {"measurement": "Survivors", "setting": "Mus musculus [28]", "result": 1},
      {"measurement": "Survivors", "setting": "Mus musculus [29]", "result": 3}
    ]}
  ]
}
